Assay outcomes as filed in PubChem.
DNMT1 block = human DNMT1 methyltransferase inhibitors, primary screen, biochemical, molecular beacon, fluorescence, HinP1I cleavage, uHTS; AID 588458, 2011; inhibition (reported as % activation of signal), % at 10 µM; 360,000 compounds, 0.83% hits; DNA (cytosine-5)-methyltransferase 1 (Homo sapiens), P26358; in the data active = inhibition above about 50%
SUMO1-SIM PPI = modulators of SUMO1 protein-protein interactions, primary screen, biochemical, uHTS; Small ubiquitin-related modifier 1 (Homo sapiens), P63165; SUMO1 binding to a labelled peptide, TR-FRET, 1 h; inhibition, % at 20 µM; 360,000 compounds, 0.33% hits; AID 602429, 2012; in the data active = inhibition above about 37%
Target sequence (P63165 whole entry, looked up): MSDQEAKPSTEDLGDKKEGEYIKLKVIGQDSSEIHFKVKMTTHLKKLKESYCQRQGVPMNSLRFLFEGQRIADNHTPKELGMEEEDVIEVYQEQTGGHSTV
STEP inh = STEP phosphatase inhibitors, primary screen, biochemical, fluorescence intensity, uHTS; 360,000 compounds, 0.25% hits; inhibition, % at 20 µM; AID 588621, 2011; recombinant STEP, OMFP fluorogenic substrate;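 active = inhibition at 20 µM, scaled per plate between control wells, above about 37%, limit read from the data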;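 note: 0% = DMSO with enzyme and substrate and 100% = substrate only without enzyme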
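Measure: Control-normalized % inhibition with plate pattern correction | Test system: STEP phosphatase, cell-free reaction | Medium: pH 6.0 Bis-Tris with DTT and Tween 20 | Technique: Fluorescence, 480/540 nm | Times: Reaction 20 min, ambient temperature | Doses: Single compound dose of 20 µM, 1% DMSO final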
Scp1 inh = Scp-1 phosphatase inhibitors, primary screen, biochemical, colorimetric, uHTS | Carboxy-terminal domain RNA polymerase II polypeptide A small phosphatase 1 (Homo … | Recombinant Scp1, phosphopeptide, malachite green phosphate absorbance | inhibition, % at 20 µM | 340,000 compounds, 0.88% hits | AID 493091, 2011;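 active = inhibition above about 50% at 20 µM, limit read from the data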;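 note: plate controls were DMSO wells with enzyme for no effect and wells lacking enzyme for full effect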
Target sequence (Q9GZU7 76-261 limits assumed): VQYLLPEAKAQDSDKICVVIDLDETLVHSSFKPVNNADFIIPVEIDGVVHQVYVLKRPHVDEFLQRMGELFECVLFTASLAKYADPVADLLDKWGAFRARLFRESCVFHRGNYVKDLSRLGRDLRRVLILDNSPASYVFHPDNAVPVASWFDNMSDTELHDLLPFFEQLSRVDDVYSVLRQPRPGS
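Material: truncated SCP-1 phosphatase (76-261aa) / Buffer or medium: 50 mM Tris acetate pH 5.5, 0.005% Tween-20, 10 mM MgCl2 / Compound dosing: one concentration, 20 µM, with 1.0% DMSO / Incubation: 45 min room-temperature reaction, 5 min colour, 30 min stabiliser / Detection: colorimetric free-phosphate detection, absorbance 630 nm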
GRK2 inh = compounds blocking aptamer binding on GRK2 – biochemical, human GRK2, bead flow cytometry, HTS, primary screen. 330,000 compounds, 0.59% hits. FAM-aptamer displacement from GRK2. AID 488847, 2010. Beta-adrenergic receptor kinase 1 (Homo sapiens), P25098. inhibition of aptamer binding, % at 10 µM;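 active = inhibition of aptamer binding above 40%, roughly 3 SD of noise, on plates passing a quality check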;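 note: median bead fluorescence of bound FAM aptamer so fluorescent compounds give negative values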
LMPTP inh = LMPTP phosphatase inhibitors, primary screen, biochemical, fluorescence intensity, uHTS | recombinant LMPTP-A, OMFP fluorogenic substrate | inhibition, % at 20 µM | 360,000 compounds, 0.22% hits | AID 651560, 2012;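 active = compounds that cut the enzyme signal by at least half of the control window in the single-dose screen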;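 note: plate controls were DMSO wells with enzyme plus substrate for no effect and substrate without enzyme for full effect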
Target sequence (P24666 whole entry, looked up): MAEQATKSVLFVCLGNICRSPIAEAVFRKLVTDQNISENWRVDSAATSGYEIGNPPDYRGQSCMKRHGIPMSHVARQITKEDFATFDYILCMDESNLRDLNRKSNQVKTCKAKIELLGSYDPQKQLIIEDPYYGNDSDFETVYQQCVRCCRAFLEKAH
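Test system: LMPTP-A phosphatase enzyme; input: 0.625 nM LMPTP-A final; reagent: OMFP substrate, 400 µM final; compound dosing: 20 µM single dose, 3% DMSO; incubation: 50 min dark incubation at room temperature; measured by: endpoint fluorescence intensity from OMFP dephosphorylation; measure: % inhibition relative to no-enzyme and uninhibited control wells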
Scp1 confirm = Scp-1 phosphatase inhibitors, retest, confirmation, biochemical, colorimetric, single concentration; shares compounds with Scp1 inh; recombinant SCP-1 catalytic domain, phosphate release, malachite green absorbance; inhibition, % at 20 µM; 2,500 compounds, 61% hits; AID 540281, 2011;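 note: plate controls were DMSO with enzyme for no effect and buffer wells lacking enzyme for full effect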
MG interference = colorimetric readout interference by compounds, confirmation, artefact control for Scp-1 inhibitor project, biochemical, single concentration; Colorimetric interference counterscreen, malachite green absorbance 630 nm; 2,500 tested, under 10 active; shares compounds with Scp1 inh; apparent inhibition (interference), % at 20 µM;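 note: compounds added after enzyme reaction finished so only phosphate colour detection is probed; plate controls were DMSO wells with completed Scp-1 reaction for no effect and substrate wells lacking enzyme for full effect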
Scp-1 Tm shift = Scp-1 binding by thermal shift, confirmation, orthogonal assay for Scp-1 inhibitor project, biophysical, differential scanning fluorimetry; 1,500 compounds, 25% hits; shares compounds with Scp1 inh; Recombinant SCP1, Sypro Orange thermal shift Tm; thermal shift relative to vanadate control, % at 40 µM;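 active = substances whose mean melting-temperature shift, as a percentage of the reference inhibitor's shift, reaches about 5.3%, limit read from the data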;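 note: 0% = Tm of DMSO wells and 100% = Tm with sodium orthovanadate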
Starred values were filed as active, the others as inactive; . = not tested or not shown. Hits are enriched below; roughly 2.1% of the tested compounds scored in any of these assays.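 Rule for the calls, unless noted: active = inhibition of at least 30% at 20 µM; inactive = the rest.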

SMILES	DNMT1 block	SUMO1-SIM PPI	STEP inh	Scp1 inh	GRK2 inh	LMPTP inh	Scp1 confirm	MG interference	Scp-1 Tm shift
C[C@H](CO)N1C[C@H](C)[C@@H](CN(C)S(C)(=O)=O)Oc2c(NC(=O)c3ccncc3)cccc2C1=O	7	-3	-2	55*	2	-1	21	-7	.
O=C1NC(=O)C(c2ccccc2)(c2ccc(O)cc2)N1 (stereo not given)	3	-2	2	-4	0	-1	.	.	.
COc1ccc(OC)c(N(CC(=O)Nc2ccccc2C(=O)NCc2ccco2)S(C)(=O)=O)c1	0	3	-2	-8	5	-1	.	.	.
CCCc1ccc2c(C(F)(F)F)cc(C(F)(F)F)cc2n1	1	13	0	.	.	-1	.	.	.
Cc1c(C(=O)O)oc2ccc(S(=O)(=O)NCCC3=CCCCC3)cc12	-1	0	-1	52*	4	1	1	-4	.
O=C(N/N=C/C=C/c1ccco1)c1cnccn1	11	-6	1	5	2	0	.	.	.
N#CCCN(C(=O)CSc1nnc(-c2ccncc2)n1C1CC1)c1ccccc1	4	5	-2	-7	0	-2	.	.	.
O=C(Cn1cnc2ccccc21)NCc1ccccc1	0	-4	-2	-4	3	-1	.	.	.
Cc1cc2c(SCC(=O)Nc3cccc(O)c3)ncnc2s1	70*	22	10	70*	.	32	59*	-15	13*
COc1ccc(-c2cc(C(=O)Nc3ccc(S(=O)(=O)Nc4onc(C)c4C)cc3)c3ccccc3n2)cc1OC	-6	-4	-2	3	27	0	.	.	.
Cc1c(F)cccc1NC(=O)CCCCCC1NC(=O)NC1C (stereo not given)	0	1	-5	-1	6	-1	0	-7	.
CC1(C)OC(=O)C(=Cc2ccc(-c3ccc(Cl)c(C(=O)O)c3)o2)C(=O)O1	52*	18	8	57*	24	1	57*	-9	-10
CCC(=O)N1c2ccccc2-c2nnc(SC)nc2OC1c1ccc(N(C)C)cc1 (stereo not given)	-3	-19	2	-2	0	-1	.	.	.
C[n+]1cn(/N=C/c2ccccc2)c2ccccc21	-1	-4	-4	113*	0	-3	-4	-8	.
CC1(C)N=C(N)N=C(N)N1c1ccc(OCC(=O)N2CCOCC2)c(Cl)c1	1	1	0	.	.	0	.	.	.
OCCCNc1ncnc2c1ncn2[C@H]1CN(Cc2ccc(Cl)cc2)C[C@@H](CO)O1	3	-3	-1	.	.	0	.	.	.
Cc1cccc(NC(=O)CCS(=O)(=O)c2ccc(Br)cc2)c1	-1	4	-1	-10	3	1	.	.	.
COc1cccc(C(=O)c2cn(CC(=O)NCc3ccco3)c3nc(C)ccc3c2=O)c1	14	11	-1	62*	5	12	66*	-8	-12
Cn1ncc(C#N)c1/N=C/N(Cc1ccccc1)Cc1ccccc1	-2	2	1	73*	0	2	-20	-17	.
C(=NNc1nnn(Cc2ccccc2)n1)c1ccccc1	17	-1	0	.	.	-1	.	.	.
COc1ccc(NC(C)=O)cc1CNC(=O)COc1ccccc1C(=O)Nc1cccc(C)c1C	0	-1	2	-5	0	-1	.	.	.
Cc1ccc2[nH]c(O)c(N=NC(=O)c3ccc(NS(=O)(=O)c4cccs4)cc3)c2c1	-8	31	58*	100*	0	44	58*	-16	-10
COc1ccc(C(=O)Nc2cnc3sc(C)nn3c2=O)cc1	1	4	-1	51*	0	-2	-17	-19	.
COc1ccc(C2=Nc3ccccc3N(C(=O)c3cc(Cl)cc(Cl)c3)C2C(=O)NCc2ccccc2)cc1 (stereo not given)	.	-3	.	.	.	3	.	.	.
CC(C(=O)Nc1cc([N+](=O)[O-])ccc1Cl)N1CCN(c2ccc(O)cc2)CC1 (stereo not given)	16	-14	-5	57*	15	3	26	-4	.
SMILES	DNMT1 block	SUMO1-SIM PPI	STEP inh	Scp1 inh	GRK2 inh	LMPTP inh	Scp1 confirm	MG interference	Scp-1 Tm shift
CCCCN(CC)Cc1ccc(CNC(=S)Nc2ccc(C)cc2Cl)o1	-7	-4	5	-5	0	2	.	.	.
C[C@H](NC(=O)c1ccco1)C(=O)NNC(=O)c1ccc(F)cc1	1	-2	-3	99*	0	0	0	-10	.
CN(C)C(=O)CN1CCN(Cc2nc(CC3CC3)no2)CC1	2	0	-2	-1	5	4	.	.	.
O=C(NCc1ccco1)C1CCCN(S(=O)(=O)c2ccc(-n3cnnn3)cc2)C1 (stereo not given)	-1	14	0	76*	0	1	69*	-7	3
Cc1ccc(NC(=O)COC(=O)Cc2c[nH]c3ccccc23)cc1	2	-1	0	.	.	2	.	.	.
Cn1nc(C(C)(C)C)cc1C(=O)N1CCCCC1c1cc(C(=O)Nc2ccccc2Cl)no1 (stereo not given)	1	5	1	.	.	-1	.	.	.
CCCN(C)C1CN(Cc2cn(CCCC(=O)OC)nn2)S(=O)(=O)C1 (stereo not given)	.	2	.	.	.	0	.	.	.
Cc1cccc(C)c1NC(=O)C1c2ccccc2OCC(=O)N1CCc1ccccc1 (stereo not given)	.	1	.	.	.	-1	.	.	.
